Drawing on paper PMC11382152 (The Journal of Organic Chemistry, 2024), this text covers MIC for one molecule.

Structures are written as SMILES. Values after ≈ are worked out from the molar mass of the structure shown.

Assay in all cases: MIC assay
Holding throughout (assay type): cell-based

Test [1] relates to Bacillus subtilis ATCC 6051. The following applies: ATCC6051. The procedure, abridged:
(§1)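 Test compounds were prepared as trifluoroacetate salts and assayed for MIC against a Gram-positive panel: B. subtilis, S. epidermidis, MSSA and MRSA. E. coli served as the Gram-negative negative-control organism. The natural parent peptide and vancomycin served as positive controls.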

Test [2] concerns Staphylococcus epidermidis ATCC 14990. As to conditions: ATCC14990. The gist of the method: as §1
Test [3] relates to Escherichia coli ATCC 10798. The following applies: ATCC10798. The gist of the method:
as §1

As to `CN[C@H](CC(C)C)C(=O)N[C@H]1C(=O)N[C@@H](CC(N)=O)C(=O)N[C@H]2C(=O)N[C@H]3C(=O)N[C@H](C(=O)N[C@H](C(=O)O)c4cc(O)cc(O)c4-c4cc3ccc4O)[C@H](O)c3ccc(c(Cl)c3)Oc3cc2cc(c3O[C@@H]2O[C@H](CO)[C@@H](O)[C@H](O)[C@H]2O[C@H]2C[C@](C)(N)[C@H](O)[C@H](C)O2)Oc2ccc(cc2Cl)[C@H]1O` [vancomycin], the MIC was 0.125 to 0.25 µg/mL (≈ 0.0863 to 0.173 µM) in test [1], 2 µg/mL (≈ 1.38 µM) in test [2] and greater than 32 µg/mL in test [3].
